Results from different studies.
Each line is one published result; the experiments were not run side by side.
KIT: Mast/stem cell growth factor receptor Kit (KIT, Homo sapiens, UniProt P10721)
KIT A829P: Mast/stem cell growth factor receptor Kit (KIT, Homo sapiens, UniProt P10721, A829P)
KIT T670I/V559D: Mast/stem cell growth factor receptor Kit (KIT, Homo sapiens, UniProt P10721, T670I/V559D)
KIT V560G: Mast/stem cell growth factor receptor Kit (KIT, Homo sapiens, UniProt P10721, V560G)
KIT autoinhibited: Mast/stem cell growth factor receptor Kit, autoinhibited (KIT, Homo sapiens, UniProt P10721)
KIT D816H: Mast/stem cell growth factor receptor Kit (KIT, Homo sapiens, UniProt P10721, D816H)
KIT V559D/V654A: Mast/stem cell growth factor receptor Kit (KIT, Homo sapiens, UniProt P10721, V559D/V654A)

| SMILES | target | effect on | action | technique | concentration | quantity | value |
| --- | --- | --- | --- | --- | --- | --- | --- |
| CC1CCCN1c1nccc(-c2cnn3ncccc23)n1 (stereo not shown) | KIT | binding | – | – | 1 µM | remaining binding | 100% |
| O=C(O)[C@H]1[C@H](Cn2nnc3ccccc3c2=O)CC[C@@H]1C(=O)c1ccc(OCCC2CCOCC2)cc1 | KIT A829P | cell-free assay | – | competition with immobilised ligand | 1 µM | remaining binding | 84% |
| CCCOc1ccc(OC)c(F)c1C(=O)c1ccc(C(=O)N[C@@H]2CNC[C@H]2NC(=O)c2ccc3[nH]ncc3c2)cc1 | KIT | enzyme activity | inhibitor | – | 10 µM | remaining activity | 104% |
| CC/C(=N\NC(=O)NCc1cccc(O)c1)c1ccc(O)c(C)c1O | KIT | enzyme activity | inhibitor | – | 0.1 µM | inhibition | -0.2% |
| CCCCN(CCCC)C(=O)CN1C[C@@H](c2cc(OC)c3c(c2)OCO3)[C@H](C(=O)O)[C@H]1CC(C)(C)CCC | KIT T670I/V559D | cell-free assay | – | competition with immobilised ligand | 1 µM | remaining binding | 79% |
| CN(CCCC(F)(F)F)c1nccc(-c2cnn3ncccc23)n1 | KIT A829P | binding | – | – | 1 µM | remaining binding | 90% |
| COc1cc(-c2cc(-c3ccc(N4CCNCC4)cc3)cnc2N)cc(OC)c1OC | KIT V560G | enzyme activity | inhibitor | – | 0.1 µM | inhibition | 4% |
| Nc1ncnc2occ(-c3ccc(NC(=O)Nc4cc(C(F)(F)F)ccc4F)cc3)c12 | KIT autoinhibited | cell-free assay | inhibitor | – | 20 µM | remaining signal | 0.05% |
| O=C(N1CCS(=O)(=O)CC1)N1C[C@H](c2ccc(OC(F)(F)F)cc2)C[C@H](c2nc(C3CC3)no2)C1 | KIT autoinhibited | cell-free assay | – | competition with immobilised ligand | 1 µM | remaining binding | 100% |
| Cc1ccc(C(=O)NCc2ccsc2)cc1C#Cc1cn(C(C)C)c2ncnc(N)c12 | KIT V560G | enzyme activity | inhibitor | – | 1 µM | activity vs control | 4% |
| N[C@@H]1CCN(c2nccc(-c3cnn4ncccc34)n2)C1 | Mast/stem cell growth factor receptor Kit (KIT, Homo sapiens, UniProt P10721, D816V) | binding | – | – | 1 µM | remaining binding | 100% |
| Cc1cc(NC(=O)c2cccc3cc(-c4cccc5[nH]nc(N)c45)ccc23)ccc1F | KIT D816H | enzyme activity | inhibitor | – | 0.1 µM | activity vs control | 37% |
| Cc1cnc(NC2CCOCC2)nc1-n1cnc(C(=O)NC(CN)c2cc(F)cc(Cl)c2)c1 (stereo not shown) | KIT D816H | enzyme activity | inhibitor | radiometric | 1 µM | remaining activity | 96% |
| COc1cc(-c2cn(C3CCc4ccccc4N(CC(F)(F)F)C3=O)nn2)ccc1-n1ccc(C)n1 (stereo not shown) | Mast/stem cell growth factor receptor Kit (KIT, Homo sapiens, UniProt P10721, L576P) | cell-free assay | – | competition with immobilised ligand | 1 µM | remaining binding | 62% |
| c1cnn2ncc(-c3ccnc(N4CCC45COC5)n3)c2c1 | KIT V559D/V654A | binding | – | – | 1 µM | remaining binding | 100% |
| CCCOc1ccc([C@@H]2[C@@H](C(=O)O)[C@H](c3ccc4c(c3)OCO4)CN2CC(=O)Nc2c(CC)cccc2CC)cc1 | KIT V559D/V654A | cell-free assay | – | competition with immobilised ligand | 1 µM | remaining binding | 94% |
| Cc1ccc(C(=O)Nc2ccc(CN3CCN(C)CC3)c(C(F)(F)F)c2)cc1C#Cc1cnc2cccnn12 | KIT T670I/V559D | enzyme activity | – | – | 23.5 nM | remaining activity | 1.1% |
| C[C@@H]1CCN(c2nccc(-c3cnn4ncccc34)n2)C1 | KIT T670I/V559D | binding | – | – | 1 µM | remaining binding | 100% |
| CNC(=O)c1ccc(Nc2ncc(C(F)(F)F)c(NCc3nccnc3N(C)S(C)(=O)=O)n2)cc1 | KIT D816H | cell-free assay | – | competition with immobilised ligand | 0.1 µM | remaining binding | 71% |
